FLuc inh counter: counter-screen for luciferase assay inhibitors: firefly luciferase inhibition; P08659; inhibition, % at 10 µM; hit rate 1.5% among 200,000; ATPLite firefly luciferase biochemical luminescence, 10 min;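 active = inhibition above about 50% when tested at 10 µM, limit read from the data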
Target sequence (P08659 whole entry, looked up): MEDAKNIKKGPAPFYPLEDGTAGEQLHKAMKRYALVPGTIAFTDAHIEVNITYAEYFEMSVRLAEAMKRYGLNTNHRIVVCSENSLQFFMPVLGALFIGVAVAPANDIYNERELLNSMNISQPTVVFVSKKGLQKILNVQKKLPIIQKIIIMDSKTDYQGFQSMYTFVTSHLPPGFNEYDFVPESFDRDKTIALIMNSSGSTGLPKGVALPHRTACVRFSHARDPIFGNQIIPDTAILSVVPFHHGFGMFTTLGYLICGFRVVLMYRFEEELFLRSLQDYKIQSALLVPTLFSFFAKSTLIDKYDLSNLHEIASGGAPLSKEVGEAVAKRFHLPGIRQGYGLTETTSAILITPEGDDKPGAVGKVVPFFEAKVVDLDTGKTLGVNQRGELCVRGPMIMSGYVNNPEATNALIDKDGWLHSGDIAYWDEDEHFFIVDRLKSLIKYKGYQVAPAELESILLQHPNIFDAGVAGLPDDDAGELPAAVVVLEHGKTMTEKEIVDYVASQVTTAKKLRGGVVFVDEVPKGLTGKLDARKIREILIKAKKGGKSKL
FLuc stim CS: firefly luciferase counter-screen for stimulation assays; P08659; ATPlite luciferase biochemical, luminescence, 10 min; 0 = ATP-free wells, 1 = DMSO control; activation factor at 10 µM; 200,000 tested, under 10 active;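 active = luciferase activation factor, scaled between plate controls, of at least 2 with compound at 10 µM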
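Assay system: Luciferase/luciferin detection reagent, cell-free biochemical luciferase assay / Also added: ATP substrate / Schedule: 10 min at ambient temperature / Measured by: luminescence measurement of luciferase light output / Benchmarks: low control with PBS replacing ATP, high control enzyme plus ATP without compound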
APP 5'UTR act: activates APP 5'UTR luciferase reporter; SH-SY5Y APP 5'UTR luciferase reporter, luminescence; zero percent = DMSO vehicle wells; activation, % at 2 µM; hit rate 1% among 190,000; AID 1276;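 active = activation above a set limit, based on mean plus 3 SD of controls, cut at about 140% in these data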
NF-kB expr up: compounds increasing NF-kB expression in human neuronal cells. fold change at 12.5 µM. hit rate 1.6% among 190,000. NF-kB reporter expression; active compounds read high; in the data active = fold change above about 3.3
STAT1 activator: increases IFN-gamma driven STAT1 reporter signal. NIH 3T3 STAT1-luciferase reporter, luminescence; 100% = IFN-gamma alone, no compound. hit rate 2.6% among 200,000. activation (% of control), % at 5.5 µM. AID 932;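 active = activation above the screen-wide mean activation plus 3 SD, cut at about 130% in these data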;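 note: raw ratio to IFN-gamma control signal so 100% means no change and 0% no light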
Numbers without * were called inactive; · = no result given. An excerpt weighted towards active compounds, which were near 4.1% of everything screened.

SMILES	FLuc inh counter	FLuc stim CS	APP 5'UTR act	NF-kB expr up	STAT1 activator
COc1cc(NC(=O)COc2ccc(Cl)cc2)ccc1-c1cc2ccccc2oc1=O	-4	1	7	1.1	107
CC1CCN(C(=O)C2CCC(CNS(=O)(=O)c3cccc4cccnc34)CC2)CC1 (stereo not drawn)	-3	1	1	0.86	91
Cc1cc2cc(CNC(=O)c3cccs3)ccc2n1C	3	1	25	1.6	99
C=CCNC(=O)C1CC(=O)N(c2ccc(OCC(=O)NCc3ccccc3)cc2)C1 (stereo not drawn)	-6	1.1	-6	1.4	94
CC1CCC/C(=C\Nc2ccc(O)cc2)C1=O (stereo not drawn)	14	0.9	-1	2.1	136*
Fc1ccc(NCc2cn3ccccc3n2)cc1	19	0.8	36	2.2	135*
CCCNC(=O)C(=O)Nc1ccc(N(C)C)cc1	17	0.8	32	1.9	137*
CCOC(=O)N1CCN(c2cc(NCCC(=O)O)c3c4c(onc24)-c2ccccc2C3=O)CC1	17	0.8	7	0.59	104
CC(=O)N1CCN(S(=O)(=O)c2cccc(C(=O)Nc3nccs3)c2)CC1	-4	1	-9	1.2	131*
O=[N+]([O-])c1cc(/C=N/N/C(=N/c2ccccn2)c2ccccn2)ccc1O	1	1	44	1.4	120
COc1ccc(Nc2nc(N)nc(CSC(=S)N3CCCCC3)n2)cc1	3	1	13	1.5	129*
Fc1ccc(-c2nc3n(n2)Cc2ccccc2-3)cc1	75*	0.3	173*	6.7*	114
CSc1ccc(/C=N/NC(=O)c2ccccc2Cl)cc1	9	0.9	10	·	133*
Cc1nc(-c2ccc(NC(=O)CC(C)C)cc2)cs1	68*	0.3	41	1.1	129*
CN1CCS/C1=C/C=C1\SC(=S)N(CC(=O)O)C1=O	11	0.9	3	0.86	102
COc1ccc2c(c1)S/C(=C\C(=O)c1ccncc1)N2C	34	0.7	44	2.1	125
CNc1nc(-c2ccc3c(c2)CCN3C(=O)c2ccccc2C)cs1	31	0.7	193*	3.8*	145*
Cc1occc1C(=O)OCC(=O)Nc1ccc(F)cc1	-6	1.1	28	1.6	123
CCn1c(COc2ccccc2C)nnc1SCC(=O)NC1CCCC1	-7	1.1	2	1.1	101
COc1ccc(CNC(=O)c2cnc(C)cn2)c(OC)c1	-7	1.1	-13	1	99
COc1ccc(N2CCN(CCCNC(=O)C3(S(=O)(=O)c4ccc(Cl)cc4)CC3)CC2)cc1	-9	1.1	-9	1	96
CCCCc1ccc(Nc2ncccc2C#N)cc1	25	0.8	105	2.4	138*
C=CCn1c(SCc2nc3scc(-c4ccccc4)c3c(=O)[nH]2)nnc1-c1ccccc1F	-8	1.1	11	1.1	102
CC(C)(C)c1ccc(C(=O)c2c[nH]c(C(=O)O)c2)cc1	33	0.7	88	0.88	142*
CC(C)(C)N1CSC(=S)N(Cc2ccccc2)C1	-7	1.1	-14	4.5*	99
SMILES	FLuc inh counter	FLuc stim CS	APP 5'UTR act	NF-kB expr up	STAT1 activator
COc1ccccc1C(=O)O/N=C(\N)c1ccc(Cl)cc1	17	0.8	70	5.4*	140*
N#Cc1ccc2ccn(CC(=O)NC3CCCCC3)c2c1	-8	1.1	4	1.1	99
COc1ccc(Nc2nc3ccccc3c(=O)s2)c(OC)c1	-11	1.1	-1	0.92	99
CCc1cccc(CC)c1NC(=O)/C(C#N)=C/c1ccccc1C(F)(F)F	-5	1	9	3.4*	92
Cn1c(=O)c(/C=C/c2ccc(F)cc2)nc2ccccc21	30	0.7	38	1.9	120
O=C(c1cn(-c2ccccc2)nc1-c1cccs1)N(CCO)Cc1ccccc1	-7	1.1	-15	0.62	104
CCCN=Cc1sc2ccc(OCC)cc2c1O	10	0.9	45	1.8	130*
COC(=O)c1ccc(N/C(=N/S(=O)(=O)c2ccccc2)c2ccccc2)cc1	-6	1.1	2	0.93	97
C=CCOc1ccc(Oc2cc(C)nc(SC)n2)nn1	-7	1.1	-6	1.1	99
Cc1ccc(-c2nnc(Cc3ccc([N+](=O)[O-])cc3)o2)cc1	8	0.9	147*	2.7	105
Cc1nn(-c2ccccc2)c(N)c1C(O)(C(F)(F)F)C(F)(F)F	-6	1.1	-3	0.93	93
CN1C2C=C3C(C#N)=C(N)C(C#N)(C#N)[C@@H](c4cccs4)C3C1CC2 (stereo partly drawn)	-2	1	-3	4.4*	103
CCCc1ccc(C(=O)/C=C/N(C)C)cc1	74*	0.3	92	2.1	126
Fc1ccccc1NC(=S)N1CCCCC1	0	1	5	0.99	105
CC1CCN(C(=O)c2cc(-c3ccccc3O)on2)CC1	26	0.7	134	7.3*	113
O=C(NC1CCCC1)c1n[nH]c2ccccc12	18	0.8	69	1.3	138*
Cc1ccc(C(=O)Nc2nnc(C3CCCCC3)s2)o1	52*	0.5	113	3.8*	115
COc1cccc(C(=O)/C=C/Nc2ccc(S(=O)(=O)Nc3cnc4ccccc4n3)cc2)c1	1	1	18	1	137*
c1ccc(-n2cnc3cc(NCc4ccccn4)ccc32)cc1	15	0.9	86	2.1	131*
CN=c1scc(-c2cccs2)n1/N=C/c1ccc(O)c(O)c1O	98*	0	-21	5*	58
CCc1nc2ccc(C(=O)O)cc2nc1CC	0	1	53	6.1*	102
Cc1c(C(O)CN2CCC(C(N)=O)CC2)c2ccccc2n1C (stereo not drawn)	-2	1	-4	1.8	91
Cc1ccc(-n2nnc3c(SCC(=O)NCC4CCCO4)ncnc32)cc1 (stereo not drawn)	55*	0.4	-8	1.2	105
Nc1ccccc1-c1nc2ccccc2s1	15	0.9	119	2.4	144*
CNC(=S)N/N=C/c1c(C)nn(-c2ccccc2)c1Cl	3	1	-1	1.2	108
SMILES	FLuc inh counter	FLuc stim CS	APP 5'UTR act	NF-kB expr up	STAT1 activator
COc1cc(NC(=O)c2cc3nc(C)cc(C)n3n2)c(OC)cc1Cl	10	0.9	60	1.5	132*
C/C(=N\OC(=O)c1ccc(F)cc1)c1sc(-c2ccccc2)nc1C	-4	1	9	1.7	104
O=C(Cn1nnc2ccccc21)N1CCCCC1	-3	1	-4	1.1	99
Cc1ccc(O)c(NC(=O)CCC2CCCCC2)c1	40	0.6	64	4.1*	112
O=C(COC(=O)Cc1ccc(-c2ccccc2)cc1)NCc1ccc(F)cc1	-5	1	1	1.1	98
Cc1cccc2[nH]c(-c3ccc(NC(=O)c4ccco4)cc3)nc12	23	0.8	102	2.1	130*
c1cn2cc(CSC3CCCCC3)nc2s1	9	0.9	99	2.7	134*

From PubChem BioAssay
